How the values were obtained:
A-375 [1] = assay: Induction of apoptosis in human A375 cells assessed as late apoptotic cells at 2 uM after 48 hrs by Annexin V-FITC/PI staining based flow cytometry (reference value: 3.61%); assay type: functional
Method in brief: (§1)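 Apoptosis time course. A375 cells in 24-well plates (about 10⁵/well) at 2 µM for 0, 24, 48 and 72 h. Harvested by trypsin, washed in PBS, stained 15 min at room temperature in the dark with Annexin V-FITC/PI, analysed by flow cytometry.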

A-375 [2] = assay: Induction of apoptosis in human A375 cells assessed as early apoptotic cells at 2 uM after 48 hrs by Annexin V-FITC/PI staining based flow cytometry (reference value: 5.42%); assay type: functional; method in brief: as §1
A-375 [3] = assay: Induction of apoptosis in human A375 cells assessed as necrotic cells at 2 uM after 48 hrs by Annexin V-FITC/PI staining based flow cytometry (reference value: 1.55%); assay type: functional
A-375 [4] = assay: Cell cycle arrest in human A375 cells assessed as accumulation at G2/M phase at 2 uM after 72 hrs by propidium iodide staining based flow cytometry (reference value: 5.1%); assay type: functional
WM 266-4 = assay: Antiproliferative activity against human WM266.4 cells after 48 hrs by MTT assay; assay type: functional; details: WM 266-4, 48 h
Method in brief: (§2)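 MTT reduction assay. Cell lines grown to log phase in DMEM with 10% FBS (A375 in DMEM with sodium pyruvate added), seeded at 10⁴ cells/well in 96-well plates. Three replicate wells per concentration, each assay run three times, GI50 averaged.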

A-375 [5] = assay: Cell cycle arrest in human A375 cells assessed as accumulation at G1 phase at 20 uM after 24 hrs by propidium iodide staining based flow cytometry (reference value: 73.6%); assay type: functional
A-375 [6] = assay: Induction of apoptosis in human A375 cells assessed as viable cells at 5 uM after 24 hrs by Annexin V-FITC/PI staining based flow cytometry (reference value: 88.7%); assay type: functional; details: A-375, 24 h, read-out: Activity
[7] = Cytotoxicity against human LO2 cells assessed as decrease in cell viability after 48 hrs by MTT assay; assay type: cell-based, L02; method in brief: as §2
[8] = Effect on total MEK1/2 protein level in human WM1361 cells after 30 mins by Western blot analysis; assay type: ADME, cell-based; details: 0.5 h
Method in brief: (§3)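 Western blot. Cells rinsed in cold PBS, lysed 30 min on ice in RIPA with protease inhibitors (1:100), cleared at 12,000 g, 4 °C. Protein measured by BCA, resolved by SDS-PAGE, transferred to PVDF, blocked in skim milk. Primary antibodies 1:500 overnight at 4 °C; secondary 1:5000 for 1 h at room temperature.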

A-375 [9] = assay: Induction of apoptosis in human A375 cells assessed as necrotic cells at 2 uM after 24 hrs by Annexin V-FITC/PI staining based flow cytometry (reference value: 1.55%); assay type: functional
A-375 [10] = assay: Induction of apoptosis in human A375 cells assessed as necrotic cells at 2 uM after 72 hrs by Annexin V-FITC/PI staining based flow cytometry (reference value: 1.55%); assay type: functional
A-375 [11] = assay: Cell cycle arrest in human A375 cells assessed as accumulation at S phase at 2 uM after 48 hrs by propidium iodide staining based flow cytometry (reference value: 21.3%); assay type: functional
[12] = Antiproliferative activity against human WM1361 cells after 48 hrs by MTT assay; assay type: functional; details: WM1361, 48 h; method in brief: as §2
[13] = molecular target: Mitogen-activated protein kinase 14 (Homo sapiens, UniProt Q16539); assay: Inhibition of N-terminal flag-tagged p38alpha (unknown origin) expressed in baculovirus expression system using MBP as substrate preincubated for 5 mins followed by substrate addition measured after 60 mins in presence of [gamma-32P]ATP by topcount scintillation method
Method in brief: (§4)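 Baculovirus-expressed N-terminal FLAG-tagged kinases in 25 mM HEPES pH 7.5, 10 mM Mg acetate, 1 mM DTT, 0.5 µM ATP plus [γ-³²P]ATP, 50 µL. p38α: 100 ng enzyme, MBP substrate. JNK1: 10 ng enzyme, 1 µg c-Jun. Compound and enzyme preincubated 5 min, ATP started the reaction, 60 min at 30 °C. Stopped with 10% TCA, filtered, washed with 3% phosphoric acid, counted by TopCount.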

[14] = molecular target: Mitogen-activated protein kinase 8 (Homo sapiens, UniProt P45983); assay: Inhibition of N-terminal flag-tagged JNK1 (unknown origin) expressed in baculovirus expression system after 60 mins in presence of [gamma-32P]ATP by topcount scintillation method; method in brief: as §4
A-375 [15] = assay: Induction of apoptosis in human A375 cells assessed as viable cells at 2.5 uM after 24 hrs by Annexin V-FITC/PI staining based flow cytometry (reference value: 88.7%); assay type: functional; details: A-375, 24 h, read-out: Activity
A-375 [16] = assay: Induction of apoptosis in human A375 cells assessed as early apoptotic cells at 2.5 uM after 24 hrs by Annexin V-FITC/PI staining based flow cytometry (reference value: 5.45%); assay type: functional
A-375 [17] = assay: Induction of apoptosis in human A375 cells assessed as viable cells at 2 uM after 24 hrs by Annexin V-FITC/PI staining based flow cytometry (reference value: 89.4%); assay type: functional; details: A-375, 24 h, read-out: Activity
A-375 [18] = assay: Induction of apoptosis in human A375 cells assessed as viable cells at 20 uM after 24 hrs by Annexin V-FITC/PI staining based flow cytometry (reference value: 88.7%); assay type: functional; details: A-375, 24 h, read-out: Activity
[19] = molecular target: Dual specificity mitogen-activated protein kinase kinase; MEK1/2 (Homo sapiens, UniProt P36507+Q02750); assay: Inhibition of MEK1/2 (unknown origin); assay type: protein assay
A-375 [20] = assay: Antitumor activity against human A375 cells xenografted in nude mouse assessed as decrease in tumor weight at 10 mg/kg, ip administered every second day for 14 days and measured on day 15 relative to control; assay type: functional
Method in brief: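 A375 cells, 3 × 10⁶ in 0.1 mL cold PBS, injected subcutaneously into right flank of nude mice. Treatment began when tumors reached ~100 mm³; mice randomized, 5 per group. Compound suspended in olive oil, given intraperitoneally every second day for 14 days. Body weight recorded every two days; tumors excised and weighed on day 15.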

A-375 [21] = assay: Induction of apoptosis in human A375 cells after 24 to 72 hrs by Annexin V-FITC/PI staining based flow cytometry; assay type: functional, cell-based; method in brief: as §1
A-375 [22] = assay: Induction of apoptosis in human A375 cells assessed as early apoptotic cells at 10 uM after 24 hrs by Annexin V-FITC/PI staining based flow cytometry (reference value: 5.45%); assay type: functional
A-375 [23] = assay: Induction of apoptosis in human A375 cells assessed as viable cells at 2 uM after 72 hrs by Annexin V-FITC/PI staining based flow cytometry (reference value: 89.4%); assay type: functional; details: A-375, 72 h, read-out: Activity
A-375 [24] = assay: Cell cycle arrest in human A375 cells assessed as accumulation at G1 phase at 2 uM after 24 hrs by propidium iodide staining based flow cytometry (reference value: 73.6%); assay type: functional
A-375 [25] = assay: Cell cycle arrest in human A375 cells assessed as accumulation at S phase at 2 uM after 72 hrs by propidium iodide staining based flow cytometry (reference value: 21.3%); assay type: functional
A-375 [26] = assay: Induction of apoptosis in human A375 cells assessed as viable cells at 10 uM after 24 hrs by Annexin V-FITC/PI staining based flow cytometry (reference value: 88.7%); assay type: functional; details: A-375, 24 h, read-out: Activity
A-375 [27] = assay: Effect on total ERK1/2 protein level in human A375 cells after 30 mins by Western blot analysis; assay type: ADME, cell-based; details: a-375, 0.5 h; method in brief: as §3

Sequence of Mitogen-activated protein kinase 14 (Q16539 whole entry): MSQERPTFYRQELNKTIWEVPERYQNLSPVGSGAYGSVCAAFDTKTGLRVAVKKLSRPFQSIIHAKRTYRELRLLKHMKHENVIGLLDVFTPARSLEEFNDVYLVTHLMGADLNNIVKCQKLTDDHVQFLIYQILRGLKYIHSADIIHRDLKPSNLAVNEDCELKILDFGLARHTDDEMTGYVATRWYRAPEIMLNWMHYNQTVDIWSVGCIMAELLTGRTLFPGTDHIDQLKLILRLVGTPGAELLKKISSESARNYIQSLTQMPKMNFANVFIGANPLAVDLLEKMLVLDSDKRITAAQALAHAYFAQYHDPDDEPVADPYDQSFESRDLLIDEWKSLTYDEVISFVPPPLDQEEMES
Sequence of Mitogen-activated protein kinase 8 (P45983 whole entry): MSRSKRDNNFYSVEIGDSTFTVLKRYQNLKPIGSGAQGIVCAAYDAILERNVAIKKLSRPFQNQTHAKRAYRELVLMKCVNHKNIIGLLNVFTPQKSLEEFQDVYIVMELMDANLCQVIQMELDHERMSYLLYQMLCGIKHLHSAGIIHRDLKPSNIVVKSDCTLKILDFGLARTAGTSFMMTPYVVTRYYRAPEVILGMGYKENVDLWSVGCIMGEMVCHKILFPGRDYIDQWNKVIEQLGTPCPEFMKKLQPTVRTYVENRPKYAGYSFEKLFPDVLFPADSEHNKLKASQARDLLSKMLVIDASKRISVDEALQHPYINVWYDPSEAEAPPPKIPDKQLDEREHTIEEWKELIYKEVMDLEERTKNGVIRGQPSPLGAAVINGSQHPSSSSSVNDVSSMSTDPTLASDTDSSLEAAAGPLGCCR

With `COc1cccc(C2=NN(C(=S)Nc3ccccc3)C(c3ccc4c(c3)OCCO4)C2)c1` (stereo not drawn) the Activity (A-375 [1]) was 5.37%, the Activity (A-375 [2]) was 17.1% and the Activity (A-375 [3]) was 3.05%. The Activity (A-375 [4]) was 36.8%, the GI50 (WM 266-4) was 1.38 µM and the Activity (A-375 [5]) was 52.8%. For the same compound, the viability at 5 µM (A-375 [6]) was 65%, the GI50 at 48 h [7] was over 200 µM and the Activity [8] was “Non-Toxic”. The Activity (A-375 [9]) was 2.56%, the Activity (A-375 [10]) was 2.24% and the Activity (A-375 [11]) was 26.2%. The GI50 [12] was over 200 µM, the IC50 [13] was over 200 µM and the IC50 [14] was over 200 µM. It also gave a viability at 2.5 µM (A-375 [15]) of 74.4%, an Activity (A-375 [16]) of 16.7% and a viability at 2 µM (A-375 [17]) of 80.8%. For the same compound, the viability at 20 µM (A-375 [18]) was 36.2%, the IC50 [19] was 195 µM and the “fold change (FC)” value (A-375 [20]) was 2. For the same compound, the Activity (A-375 [21]) was “Dose-dependent effect”, the Activity (A-375 [22]) was 45% and the viability at 2 µM (A-375 [23]) was 71.1%. The Activity (A-375 [24]) was 72.4%, the Activity (A-375 [25]) was 27.6% and the viability at 10 µM (A-375 [26]) was 41.5%. For the same compound, the Activity (A-375 [27]) was “Non-Toxic”.

Source: ChEMBL document CHEMBL4270537, “Design and biological evaluation of novel triaryl pyrazoline derivatives with dioxane moiety for selective BRAFV600E inhibition” (Eur J Med Chem, 2018)
